Reference: ChEMBL document CHEMBL3244396, “Synthesis and antileukemic activity of 5-substituted 2,3-dihydro-6,7-bis(hydroxymethyl)-1H-pyrrolizine diesters” (J Med Chem, 1977)
Values after ≈ are worked out from the molar mass of the structure shown.

Tests used:
[1] = system: Mus musculus; experiment: Toxicity in female CDF1 mouse allografted with mouse L1210 cells assessed as animal survival at 50 mg/kg, ip administered daily for 9 days as Klucel suspension starting 24 hrs after tumor inoculation measured on fifth day; format: organism-based; design: dose 50 mg/kg, route intraperitoneal; details: in vivo
Procedure, shortened: (§1)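 L1210 leukemia passaged as ascitic fluid and inoculated ip. Test agent given ip as a Klucel (hydroxypropylcellulose) suspension, nine daily doses starting 24 h after tumor inoculation. Acute toxicity read as toxicity-day survivors per group (out of 6), recorded on day 5. Animal weight difference T − C was also recorded. Follows NCI screening protocols.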

[2] = system: L1210; experiment: Antileukemic activity against mouse L1210 cells allografted in male CDF1 mouse assessed as host mean survival time at 200 mg/kg, ip administered daily for 9 days as Klucel suspension starting 24 hrs after tumor inoculation relative to control; format: functional; details: route intraperitoneal
Procedure, shortened: (§2)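 L1210 leukemia given as an ascitic fluid cell inoculum, ip, to mice of the strain and sex in each line. Test material was given ip for nine daily doses starting 24 h after inoculation, in a Klucel (hydroxypropylcellulose) suspension. Read-out is mean survival time as %T/C versus controls, with >125 taken as significant.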

[3] = system: L1210; experiment: Antileukemic activity against mouse L1210 cells allografted in female CDF1 mouse assessed as change in body weight at 100 mg/kg, ip administered daily for 9 days as Klucel suspension starting 24 hrs after tumor inoculation; format: functional; details: route intraperitoneal
Procedure, shortened: (§3)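 Ascitic fluid carrying L1210 cells was inoculated ip. Compound was given ip as a Klucel (hydroxypropylcellulose) suspension in nine daily doses, starting 24 h after inoculation. Body-weight difference (treated minus control) was recorded on day 5. Survival was scored as %T/C of mean survival time.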

[4] = system: L1210; experiment: Antileukemic activity against mouse L1210 cells allografted in female CDF1 mouse assessed as change in body weight at 200 mg/kg, ip administered daily for 9 days as Klucel suspension starting 24 hrs after tumor inoculation; format: functional; details: route intraperitoneal; procedure, shortened: as §3
[5] = system: Mus musculus; experiment: Toxicity in female CDF1 mouse allografted with mouse L1210 cells assessed as animal survival at 400 mg/kg, ip administered daily for 9 days as Klucel suspension starting 24 hrs after tumor inoculation measured on fifth day; format: organism-based; design: dose 400 mg/kg, route intraperitoneal; details: in vivo; procedure, shortened: as §1
[6] = system: L1210; experiment: Antileukemic activity against mouse L1210 cells allografted in male CDF1 mouse assessed as change in body weight at 100 mg/kg, ip administered daily for 9 days as Klucel suspension starting 24 hrs after tumor inoculation; format: functional; details: route intraperitoneal; procedure, shortened: as §3
[7] = system: L1210; experiment: Antileukemic activity against mouse L1210 cells allografted in male CDF1 mouse assessed as host mean survival time at 100 mg/kg, ip administered daily for 9 days as Klucel suspension starting 24 hrs after tumor inoculation relative to control; format: functional; details: route intraperitoneal; procedure, shortened: as §2
[8] = system: L1210; experiment: Antileukemic activity against mouse L1210 cells allografted in male CDF1 mouse assessed as change in body weight at 50 mg/kg, ip administered daily for 9 days as Klucel suspension starting 24 hrs after tumor inoculation; format: functional; details: route intraperitoneal; procedure, shortened: as §3
[9] = system: L1210; experiment: Antileukemic activity against mouse L1210 cells allografted in female CDF1 mouse assessed as change in body weight at 50 mg/kg, ip administered daily for 9 days as Klucel suspension starting 24 hrs after tumor inoculation; format: functional; details: route intraperitoneal; procedure, shortened: as §3
[10] = system: L1210; experiment: Antileukemic activity against mouse L1210 cells allografted in male CDF1 mouse assessed as host mean survival time at 50 mg/kg, ip administered daily for 9 days as Klucel suspension starting 24 hrs after tumor inoculation relative to control; format: functional; details: route intraperitoneal; procedure, shortened: as §2
[11] = system: L1210; experiment: Antileukemic activity against mouse L1210 cells allografted in female CDF1 mouse assessed as host mean survival time at 50 mg/kg, ip administered daily for 9 days as Klucel suspension starting 24 hrs after tumor inoculation relative to control; format: functional; details: route intraperitoneal; procedure, shortened: as §2
[12] = Cytotoxicity against human 9KB cells treated as ethanol solution; format: functional; details: read-out: ED50 (the source's name)
Procedure, shortened: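 Compound applied as an ethanol solution; activity read out as ED50 under the general screening protocol.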

[13] = system: L1210; experiment: Antileukemic activity against mouse L1210 cells allografted in female CDF1 mouse assessed as host mean survival time at 200 mg/kg, ip administered daily for 9 days as Klucel suspension starting 24 hrs after tumor inoculation relative to control; format: functional; details: route intraperitoneal; procedure, shortened: as §2
[14] = system: L1210; experiment: Antileukemic activity against mouse L1210 cells allografted in female CDF1 mouse assessed as host mean survival time at 100 mg/kg, ip administered daily for 9 days as Klucel suspension starting 24 hrs after tumor inoculation relative to control; format: functional; details: route intraperitoneal; procedure, shortened: as §2
[15] = system: L1210; experiment: Antileukemic activity against mouse L1210 cells allografted in female CDF1 mouse assessed as change in body weight at 400 mg/kg, ip administered daily for 9 days as Klucel suspension starting 24 hrs after tumor inoculation; format: functional; details: route intraperitoneal; procedure, shortened: as §3
[16] = system: Mus musculus; experiment: Toxicity in male CDF1 mouse allografted with mouse L1210 cells assessed as animal survival at 50 mg/kg, ip administered daily for 9 days as Klucel suspension starting 24 hrs after tumor inoculation measured on fifth day; format: organism-based; design: dose 50 mg/kg, route intraperitoneal; details: in vivo; procedure, shortened: as §1
[17] = system: Mus musculus; experiment: Toxicity in male CDF1 mouse allografted with mouse L1210 cells assessed as animal survival at 200 mg/kg, ip administered daily for 9 days as Klucel suspension starting 24 hrs after tumor inoculation measured on fifth day; format: organism-based; design: dose 200 mg/kg, route intraperitoneal; details: in vivo; procedure, shortened: as §1
[18] = system: Mus musculus; experiment: Toxicity in male CDF1 mouse allografted with mouse L1210 cells assessed as animal survival at 100 mg/kg, ip administered daily for 9 days as Klucel suspension starting 24 hrs after tumor inoculation measured on fifth day; format: organism-based; design: dose 100 mg/kg, route intraperitoneal; details: in vivo; procedure, shortened: as §1
[19] = system: L1210; experiment: Antileukemic activity against mouse L1210 cells allografted in male CDF1 mouse assessed as change in body weight at 200 mg/kg, ip administered daily for 9 days as Klucel suspension starting 24 hrs after tumor inoculation; format: functional; details: route intraperitoneal; procedure, shortened: as §3

With `COc1ccc(-c2c(COC(C)=O)c(COC(C)=O)c3n2CCC3)cc1` the Activity [1] was “Non-toxic”, the T/C [2] was 130% and the Activity [3] was -2.5 g. The Activity [4] was -2.5 g, the Activity [5] was “Toxic” and the Activity [6] was -7.2 g. The T/C [7] was 78%, the Activity [8] was -2.9 g and the Activity [9] was -1 g. It also gave a T/C [10] of 113%, a T/C [11] of 77% and an EC50 [12] of 2.5 µg/mL (≈ 6.99 µM). For the same compound, the T/C [13] was 65%, the T/C [14] was 65% and the Activity [15] was -0.1 g. For the same compound, the Activity [16] was “Non-toxic”, the Activity [17] was “Non-toxic” and the Activity [18] was “Non-toxic”. The Activity [19] was -5.2 g.
